Bioassay records deposited in PubChem BioAssay by Broad Institute.
Sampled rows, rich in hits. Any-hit rate of the full collection: about 3%.
NSD2 HMT inh – NSD2 (human) methyltransferase inhibition | O96028 | actives 0.54% (n = 310,000) | NSD2 peptide methylation, AlphaScreen, 120 min | inhibition, % at 12.5 µM; in the data active = inhibition above about 50%
esBAF inh – blocks esBAF chromatin remodeling in mouse ES cells; Bmi1-luciferase knock-in reporter, 24 h; 100% = twice the neutral-well signal; reporter increase, % at 12.5 µM; actives 2% (n = 350,000); AID 602393; in the data active = activation above about 40%; inconclusive = no clear call, values can overlap the other calls;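 note: 0% = median of the plate's neutral control wells and 100% = double that signal; a rise in the Bmi1 reporter signal indicates esBAF inhibition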
MITF act – activators of MITF-driven TRPM1 promoter activity in SK-MEL-5 cells; actives 0.75% (n = 300,000); activation, % at 12.5 µM; SK-MEL-5 TRPM1-promoter luciferase, 24 h; % of positive control, neutral wells = 0; AID 588334;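 active = mean activation of at least 80% with every replicate also reaching 80%; inconclusive = mean reaches 80% but some replicate falls short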;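 note: 0% = neutral control wells and 100% = parthenolide positive control wells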
Xi reactivation – activators of X-chromosome reactivation in mouse fibroblasts; XiGFP mouse fibroblasts, % GFP-positive cells imaging, 3 d; cells co-treated with 5-aza-dC sensitizer; scaled so ellipticine positive control = 100%; activation, % at 7.58 µM; actives 0.055% (n = 360,000); AID 743238;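 active = mean normalized replicate activation at least 10% and every replicate at or above 10%; inconclusive = only one of the two criteria met; inactive = mean below 10% and not all replicates reach 10%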;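 note: 0% = median of on-plate neutral control wells and 100% = ellipticine 6 µM median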
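material = 68-5-11 XiGFP fibroblast line | medium = DMEM plus 5-aza-dC sensitizer | schedule = 3 days compound exposure | benchmarks = positive control ellipticine, 6 µM final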
Wnt bcat act – activates Wnt/beta-catenin signaling in a reporter cell assay; AID 743398; actives 1.2% (n = 300,000); activator, plate reader; activation, % at 9.35 µM; in the data active = activation above about 30%, passing the limit was not always enough; inconclusive = no clear call, values can overlap the other calls;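 note: 0% = neutral control wells and 100% = positive control wells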
Casp6 inh – blocks human caspase-6 cleavage activity | P55212 | purified caspase-6, Z-VEID-R110 cleavage fluorescence | inhibition, % at 12.5 µM | actives 0.53% (n = 350,000) | AID 686996;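 active = mean inhibition across replicates at least about 35%, with every replicate also reaching that limit, limit read from the data; inconclusive = only one of the two criteria met; inactive = neither criterion met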;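 note: 0% = median of neutral control wells and 100% = no fluorescence left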
Target sequence (P55212 24-179 limits assumed): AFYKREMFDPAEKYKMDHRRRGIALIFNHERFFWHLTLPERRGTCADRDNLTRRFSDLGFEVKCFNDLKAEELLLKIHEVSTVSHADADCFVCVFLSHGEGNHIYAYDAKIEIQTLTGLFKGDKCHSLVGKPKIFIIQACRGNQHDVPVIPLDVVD
Target sequence (P55212 194-293 limits assumed): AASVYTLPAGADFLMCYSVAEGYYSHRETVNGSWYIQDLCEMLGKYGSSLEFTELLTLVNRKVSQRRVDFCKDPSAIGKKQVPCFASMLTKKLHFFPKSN
The depositor's hits bear a star; ? = inconclusive; . = not tested or not shown; ! = a repeat was not active.

SMILES	NSD2 HMT inh	esBAF inh	MITF act	Xi reactivation	Wnt bcat act	Casp6 inh
Cc1c(OCC(F)(F)F)ccnc1CS(=O)c1nc2ccccc2[nH]1 (stereo not drawn)	.	48*!	44	0	10	2
COc1ccccc1CNc1nc(NCc2ccccc2OC)c2sccc2n1	1	-9	.	0	-9	1
O=C(C[C@@H]1C[C@H]2c3cc(NC(=O)CC4CC4)ccc3O[C@H]2[C@H](CO)O1)NCc1ccc2c(c1)OCO2	.	-1	.	0	.	2
COc1ccc(-c2cc3ccc(OC)cc3cn2)cc1	.	-65	-16	0	7	1
Cc1ccc(NC(=S)c2ccc3ccccc3n2)c(C)c1	-4	53*	25	0	28	-1
COc1nc(C)nc2c1sc1nc3c(cc12)COC(C)(C)C3	3	26	?	.	.	.
CCOC(=O)c1ccc(S(=O)(=O)NCCNCc2ccccc2)cc1	-3	-4	2	0	39*	-7
c1cncc(-c2nc3c(ccc4ccccc43)[nH]2)c1	3	52*	13	.	13	2
Cn1c(=O)c(C(=O)Nc2ccccc2S(N)(=O)=O)c(O)c2ccccc21	3	52*	16	0	16	0
Cc1cccn2cc(-c3ccc(F)cc3)nc12	0	1	-2	.	55*	.
C[C@H]1CN([C@@H](C)CO)S(=O)(=O)c2ccc(-c3ccncc3)cc2O[C@H]1CN(C)C(=O)C1CCC1	.	.	.	-1	.	.
Cc1cccc(N=NC(=S)NNc2cccc(C)c2)c1	.	52*	39	0	-3	0
Cn1cc(/C=C/C(=O)c2ccccc2)c2ccccc21	0	-39	9	0	14	-2
CCCC#Cc1ccc2c(c1)O[C@H](CN(C)C(=O)Nc1ccccc1F)[C@@H](C)CN([C@H](C)CO)S2(=O)=O	.	4	.	-1	.	0
O=C(Nc1cccc([N+](=O)[O-])c1)Nc1ccc2c(c1)OCCO2	0	.	90*	0	10	0
C[C@H]1CN(C)C(=O)Cc2cc(N)ccc2O[C@@H]1CN(C)C(=O)OC(C)(C)C	.	.	.	0	.	.
COc1ccc(C(=O)Cc2ccc3c(c2)OCO3)c(O)c1	-3	.	77	0	37*	.
Cn1c2ccccc2c(=O)c2ccc(C#Cc3ccccn3)cc21	.	.	.	0	-1	1
CC=Cc1ccc2n(c1=O)C[C@H]1[C@H](CO)[C@@H](C(=O)N(C)C)N(CCC)[C@@H]21 (mixture of isomers)	.	.	.	0	.	2
Oc1ccc(Br)cc1-c1cc(-c2ccccc2)n[nH]1	-1	.	-1	.	.	.
C[C@H](CO)N1C[C@H](C)[C@H](CN(C)C(=O)C2CCOCC2)Oc2ncc(Br)cc2C1=O	.	-3	.	-1	.	-2
CCOC(=O)N1CCC2(CC1)C(C#N)=C(N)Oc1n[nH]c(CSc3ccc(C)cc3)c12	-2	-3	.	.	70*	.
CC1CCC(NC(=O)C2CCN(c3c4c(nc5ncnn35)CCC4)CC2)CC1 (stereo not drawn)	.	41*	.	.	.	.
O=C(C[C@H]1C=C[C@H](NC(=O)C2CCOCC2)[C@H](CO)O1)Nc1ccccc1	.	.	.	0	.	3
O=C(Nc1ccc(F)cc1)N1CCN(C(=O)C2CCCO2)CC1 (stereo not drawn)	0	-1	12	0	1	82*
SMILES	NSD2 HMT inh	esBAF inh	MITF act	Xi reactivation	Wnt bcat act	Casp6 inh
S=C(NCCc1ccccc1)N1CCCC1	-3	.	37	0	20	1
COc1ccc(C2=NN3C(C2)c2ccccc2OC3c2cccs2)cc1 (stereo not drawn)	.	.	57	0	49*	-6
CCOC(=O)/C=C1/N(C)c2ccccc2C1(C)C	.	0	16	0	41*	-4
Cc1ccccc1Nc1c(-c2ccc(N3CCOCC3)cc2)nc2cnccn12	-7	56*	36	0	33*	1
CCCc1cc(C(=O)NCc2cccs2)no1	.	54*	.	0	27	-1
Cc1cc(C(=O)C(C)Sc2cccc[n+]2[O-])c(C)n1-c1ccc(Cl)cc1 (stereo not drawn)	7	62*	20	0	6	0
